PMC3481835 (Clinical pharmacology and therapeutics, 2011)
Where two headings read alike, the source gives them in different places.

Legend:
CYP3A4 [1] = details: cited from earlier work; for decrease in urinary 6β-hydroxycortisol to cortisol-ratio: range printed for the three inhibitors
[2] = Renal clearance of cortisol; type: in vivo, human
CYP3A4 [3] = target: T1, CYP3A4 (Homo sapiens, UniProt P08684); details: recombinant enzyme, pH 7.4
CYP2B6 [4] = target: T2, CYP2B6 (Homo sapiens, UniProt P20813); details: recombinant enzyme
T2 sequence (P20813 1-491): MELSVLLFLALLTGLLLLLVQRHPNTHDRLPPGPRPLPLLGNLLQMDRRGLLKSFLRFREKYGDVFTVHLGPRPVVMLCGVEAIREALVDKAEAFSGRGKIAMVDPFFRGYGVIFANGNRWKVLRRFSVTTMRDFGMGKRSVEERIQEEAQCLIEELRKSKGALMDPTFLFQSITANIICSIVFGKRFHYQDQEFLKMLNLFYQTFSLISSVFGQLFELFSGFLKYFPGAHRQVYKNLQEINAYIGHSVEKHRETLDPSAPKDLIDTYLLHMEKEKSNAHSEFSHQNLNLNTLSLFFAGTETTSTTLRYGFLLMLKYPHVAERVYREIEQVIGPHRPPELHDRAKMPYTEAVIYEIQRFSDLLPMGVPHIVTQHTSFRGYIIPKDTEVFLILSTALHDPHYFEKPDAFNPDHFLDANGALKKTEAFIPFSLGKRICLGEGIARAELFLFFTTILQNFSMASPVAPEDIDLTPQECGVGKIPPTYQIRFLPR

CYP2B6 [5] = target: T2, CYP2B6; test: 6β-hydroxylation by recombinantly-expressed CYP2B6; details: recombinantly-expressed enzyme
CYP3A4 [6] = details: during treatment; cited from earlier work
CYP3A4 [7] = target: T1, CYP3A4; test: Formation clearance; type: in vivo; details: 50 mg itraconazole
[8] = Plasma concentrations of cortisol and cortisone after itraconazole; type: in vivo, human; details: single doses 50, 200 and 400 mg po
CYP3A4 [9] = type: in vivo, human
CYP3A4 [10] = target: T1, CYP3A4; test: in vitro; details: pH 7.4
CYP3A4 [11] = details: cited from earlier work; for predicted decrease in CYP3A4 mediated clearance: predicted from I/Ki
CYP3A4 [12] = target: T1, CYP3A4; test: in vitro; details: pH 7.4; remark: listed apart in the source
Fraction unbound = type: in vitro ADME; details: human, pooled human liver microsomes
In short: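 Pooled microsomes from three CYP3A5*3/*3 donors (equal protein each), 0.5 mg/mL, spiked with test compound at 5, 50 or 1000 nM, duplicates. Each sample split: one aliquot ultracentrifuged at 445,760 g, 140 min, 37 °C; the other held at 37 °C for the same time. Upper clear layer and uncentrifuged sample taken into ACN with deuterated internal standard; HPLC (C8, ammonium acetate/ACN gradient) with LC-MS.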

T1 sequence (P08684 whole entry): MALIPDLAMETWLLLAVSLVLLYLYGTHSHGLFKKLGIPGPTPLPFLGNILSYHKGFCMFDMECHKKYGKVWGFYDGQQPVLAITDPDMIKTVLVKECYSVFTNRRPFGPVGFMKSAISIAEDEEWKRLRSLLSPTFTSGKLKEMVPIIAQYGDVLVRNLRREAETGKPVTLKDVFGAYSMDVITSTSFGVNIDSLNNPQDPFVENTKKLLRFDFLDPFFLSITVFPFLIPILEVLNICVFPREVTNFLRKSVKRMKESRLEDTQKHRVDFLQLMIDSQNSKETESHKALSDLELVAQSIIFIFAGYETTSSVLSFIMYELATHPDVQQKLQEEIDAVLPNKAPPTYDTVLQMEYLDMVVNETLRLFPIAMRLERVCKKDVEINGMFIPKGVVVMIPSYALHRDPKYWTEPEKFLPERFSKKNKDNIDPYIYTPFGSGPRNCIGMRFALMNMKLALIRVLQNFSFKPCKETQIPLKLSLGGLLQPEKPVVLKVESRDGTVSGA

Structure (SMILES): CC(C)CN(C[C@@H](O)[C@H](Cc1ccccc1)NC(=O)O[C@H]1CCOC1)S(=O)(=O)c1ccc(N)cc1 [amprenavir]
- effect on urinary 6β-hydroxycortisol to cortisol ratio (CYP3A4 [1]): no significant inhibitory effect

Structure (SMILES): CC[C@H]1OC(=O)[C@H](C)[C@@H](O[C@H]2C[C@@](C)(OC)[C@@H](O)[C@H](C)O2)[C@H](C)[C@@H](O[C@@H]2O[C@H](C)C[C@H](N(C)C)[C@H]2O)[C@](C)(OC)C[C@@H](C)C(=O)[C@H](C)[C@@H](O)[C@]1(C)O [clarithromycin]
- decrease in urinary 6β-hydroxycortisol to cortisol-ratio (CYP3A4 [1]): 15-65%

Structure (SMILES): C[C@]12CCC(=O)C=C1CC[C@@H]1[C@@H]2[C@@H](O)C[C@@]2(C)[C@H]1CC[C@]2(O)C(=O)CO [cortisol]
- CL renal ([2]; both, human, urine and plasma): 0.283 mL/min
- intrinsic clearance (CLint), 6β-hydroxylation by CYP3A4 (CYP3A4 [3]): 0.18 mL/min/nmol CYP3A4
- v, 6β-hydroxylation by CYP2B6 (CYP2B6 [4]; human, 25 µM, pH 7.4): 0.11 pmol/min/pmol
- CYP3A4 mediated CLint relative to CYP2B6 mediated CLint (CYP2B6 [4]; human, pH 7.4): 40 fold
- apparent CYP2B6 mediated intrinsic clearance (CYP2B6 [4]; human, pH 7.4): 0.0045 mL/min/nmol P450
- 6β-hydroxylation detected with CYP2B6 (CYP2B6 [4]): observed

Structure (SMILES): C[C@]12CCC(=O)C=C1CC[C@@H]1[C@@H]2C(=O)C[C@@]2(C)[C@H]1CC[C@]2(O)C(=O)CO [cortisone]
- 6β-hydroxylation detected with CYP2B6 (CYP2B6 [5]): not

Structure (SMILES): C#C[C@]1(O)CC[C@H]2[C@@H]3CCC4=Cc5oncc5C[C@]4(C)[C@H]3CC[C@@]21C [danazol]
- decrease in urinary 6β-hydroxycortisol to cortisol-ratio (CYP3A4 [1]): 15-65%

Structure (SMILES): CCC(C)n1ncn(-c2ccc(N3CCN(c4ccc(OCC5COC(Cn6cncn6)(c6ccc(Cl)cc6Cl)O5)cc4)CC3)cc2)c1=O (stereo not shown) [itraconazole]
- effect on renal clearance of cortisol ([2]; escalating itraconazole doses): unchanged
- decrease in 4β-hydroxycholesterol concentrations (CYP3A4 [6]): 21-29%
- decrease in total cholesterol (CYP3A4 [6]): 10%
- decrease in the CLf processes (CYP3A4 [7]): No significant decrease
- effect on the plasma concentrations of cortisol or cortisone [8]: no effect
- predicted decrease in oral midazolam clearance (CYP3A4 [9]; 50 mg ITZ): 30%
- predicted decrease in hepatic midazolam clearance (CYP3A4 [9]; 50 mg ITZ, from circulating ITZ and metabolites and in vitro IC50): 21%
- predicted decrease in oral midazolam clearance (CYP3A4 [9]; 200 mg ITZ): 77%
- Emax at 15 min (CYP3A4 [10]): 78 to 85%
- decrease in MDZ CL/F (CYP3A4 [11]; 50 mg itraconazole): 50%
- predicted decrease in CYP3A4 mediated clearance (CYP3A4 [11]; 24-48 hours after 400 mg): 50-70%
- decrease in MDZ CL/F (CYP3A4 [11]; 200 and 400 mg itraconazole): 80%
- expected persistence of CYP3A4 inhibition (CYP3A4 [11]; after 400 mg, return to baseline at 72 hours): 48 h
- RKi (IC50,in vitro/IC50,in vivo), itraconazole-oral MDZ interaction (CYP3A4 [11]): 14.5
- predicted decrease in CYP3A4 mediated clearance (CYP3A4 [11]; first 24 hours after 400 mg): 70-90%
- Emax at 15 min (CYP3A4 [12]): 78 to 85%
- fraction unbound at 140 min (Fraction unbound): 0.046 ± 0.01

Structure (SMILES): Cc1ncc2n1-c1ccc(Cl)cc1C(c1ccccc1F)=NC2 [midazolam]
- in vivo fm attributed to CYP3A4, midazolam metabolism (CYP3A4 [11]; ref not given): 84%
